Reference: ChEMBL document CHEMBL3046016, “Antifeedant and growth inhibitory effects of some neo-clerodane diterpenoids isolated from Clerodendron species (Verbenaceae) on Earias vitella and Spodoptera litura” (2003)

Tests used:
Type in all cases: functional
[1] = test system: Spodoptera litura; test: Insecticidal activity against third-instar larval stage of Spodoptera litura in compound-treated castor leaves assessed as larval mortality at 5 ug/cm2 relative to control
[2] = test system: Earias vittella; test: Insecticidal activity against adult Earias vitella assessed as adult deformity at 10 ug/cm3 administered through artificial diet containing Abelmoschus esculentus seed powder (reference value: 4%)
[3] = test system: Spodoptera litura; test: Insecticidal activity against adult Spodoptera litura in compound-treated castor leaves assessed as adult deformity at 10 ug/cm2 relative to control
[4] = test system: Earias vittella; test: Insecticidal activity against third-instar larval stage of Earias vitella assessed as total larval duration time at 10 ug/cm3 administered through artificial diet containing Abelmoschus esculentus seed powder (reference value: 8.2 +/- 0.48 days)
[5] = test system: Earias vittella; test: Insecticidal activity against pupal stage of Earias vitella assessed as pupal weight at 5 ug/cm3 administered through artificial diet containing Abelmoschus esculentus seed powder (reference value: 88.2 +/- 4.01 mg)
[6] = test system: Earias vittella; test: Insecticidal activity against third-instar larval stage of Earias vitella assessed as larval mortality at 5 ug/cm3 administered through artificial diet containing Abelmoschus esculentus seed powder (reference value: 4%)
[7] = test system: Spodoptera litura; test: Insecticidal activity against pupal stage of Spodoptera litura in compound-treated castor leaves assessed as pupal duration time at 10 ug/cm2 (reference value: 9.2 +/- 0.74 days)
[8] = test system: Spodoptera litura; test: Insecticidal activity against male adult Spodoptera litura in compound-treated castor leaves assessed as adult longevity time at 5 ug/cm2 (reference value: 9.4 +/- 0.48 days)
[9] = test system: Earias vittella; test: Insecticidal activity against female adult Earias vitella assessed as adult longevity time at 5 ug/cm3 administered through artificial diet containing Abelmoschus esculentus seed powder (reference value: 8.6 +/- 0.48 days)
[10] = test system: Spodoptera litura; test: Insecticidal activity against third-instar larval stage of Spodoptera litura in compound-treated castor leaves assessed as total larval duration time at 5 ug/cm2 (reference value: 12.4 +/- 0.48 days)
[11] = test system: Earias vittella; test: Insecticidal activity against pupal stage of Earias vitella assessed as pupal mortality at 10 ug/cm3 administered through artificial diet containing Abelmoschus esculentus seed powder (reference value: 8%)
[12] = test system: Spodoptera litura; test: Insecticidal activity against adult Spodoptera litura in compound-treated castor leaves assessed as adult deformity at 5 ug/cm2 relative to control
[13] = test system: Earias vittella; test: Insecticidal activity against male adult Earias vitella assessed as adult longevity time at 5 ug/cm3 administered through artificial diet containing Abelmoschus esculentus seed powder (reference value: 8.2 +/- 0.4 days)
[14] = test system: Spodoptera litura; test: Insecticidal activity against adult Spodoptera litura in compound-treated castor leaves assessed as adult emergence at 10 ug/cm2 relative to control
[15] = test system: Spodoptera litura; test: Insecticidal activity against pupal stage of Spodoptera litura in compound-treated castor leaves assessed as pupal weight at 5 ug/cm2 (reference value: 302.4 +/- 5.9 mg)
[16] = test system: Earias vittella; test: Insecticidal activity against adult Earias vitella assessed as adult deformity at 5 ug/cm3 administered through artificial diet containing Abelmoschus esculentus seed powder (reference value: 4%)
[17] = test system: Spodoptera litura; test: Insecticidal activity against pupal stage of Spodoptera litura in compound-treated castor leaves assessed as pupal mortality at 10 ug/cm2 relative to control
[18] = test system: Spodoptera litura; test: Insecticidal activity against male adult Spodoptera litura in compound-treated castor leaves assessed as adult longevity time at 10 ug/cm2 (reference value: 9.4 +/- 0.48 days)
[19] = test system: Earias vittella; test: Insecticidal activity against pupal stage of Earias vitella assessed as pupal duration time at 5 ug/cm3 administered through artificial diet containing Abelmoschus esculentus seed powder (reference value: 6.4 +/- 0.21 days)
[20] = test system: Earias vittella; test: Insecticidal activity against male adult Earias vitella assessed as adult longevity time at 10 ug/cm3 administered through artificial diet containing Abelmoschus esculentus seed powder (reference value: 8.2 +/- 0.4 days)
[21] = test system: Earias vittella; test: Antifeedant activity against third-instar larval stage of Earias vitella assessed as decrease in diet consumption at 5 ug/cm3 administered through artificial diet containing Abelmoschus esculentus seed powder after 24 hr relative to acetone-treated control; set-up: scale not given: the % may be the effect or the level left
Outline: (§1)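 Artificial diet was modified Klein medium with bhendi (Abelmoschus esculentus) seed powder in place of alfalfa. Compound in acetone was mixed into bhendi meal 12 h before diet preparation so the solvent evaporated. One 3 g diet cube was given to five freshly molted third-instar larvae in a muslin-covered container. After 24 h the cubes were weighed. %AF = 100 − (treated/control)×100.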

[22] = test system: Earias vittella; test: Insecticidal activity against pupal stage of Earias vitella assessed as pupal weight at 10 ug/cm3 administered through artificial diet containing Abelmoschus esculentus seed powder (reference value: 88.2 +/- 4.01 mg)
[23] = test system: Earias vittella; test: Insecticidal activity against pupal stage of Earias vitella assessed as pupal duration time at 10 ug/cm3 administered through artificial diet containing Abelmoschus esculentus seed powder (reference value: 6.4 +/- 0.21 days)
[24] = test system: Earias vittella; test: Insecticidal activity against adult Earias vitella assessed as adult emergence at 10 ug/cm3 administered through artificial diet containing Abelmoschus esculentus seed powder (reference value: 88%)
[25] = test system: Spodoptera litura; test: Antifeedant activity against third-instar larval stage of Spodoptera litura in compound-treated castor leaves assessed as decrease in diet consumption at 5 ug/cm2 after 24 hr by no-choice leaf disk assay relative to acetone-treated control; set-up: scale not given: the % may be the effect or the level left
Outline: (§2)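 Larvae were reared on castor leaves at 25 ± 2 °C. In a no-choice test, compound in acetone was painted on the abaxial side of castor leaf disks and air-dried. Five freshly molted third-instar larvae, starved 4 h, were placed per Petri dish with wet cotton. There were five replicates. After 24 h, consumed leaf area was read on a leaf area meter. %AF = 100 − (treated/control)×100.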

[26] = test system: Spodoptera litura; test: Insecticidal activity against third-instar larval stage of Spodoptera litura in compound-treated castor leaves assessed as total larval duration time at 10 ug/cm2 (reference value: 12.4 +/- 0.48 days)
[27] = test system: Spodoptera litura; test: Insecticidal activity against female adult Spodoptera litura in compound-treated castor leaves assessed as adult longevity time at 10 ug/cm2 (reference value: 10 +/- 0.63 days)
[28] = test system: Spodoptera litura; test: Insecticidal activity against adult Spodoptera litura in compound-treated castor leaves assessed as adult emergence at 5 ug/cm2 relative to control
[29] = test system: Earias vittella; test: Antifeedant activity against third-instar larval stage of Earias vitella assessed as decrease in diet consumption at 10 ug/cm3 administered through artificial diet containing Abelmoschus esculentus seed powder after 24 hr relative to acetone-treated control; set-up: scale not given: the % may be the effect or the level left; outline: as §1
[30] = test system: Spodoptera litura; test: Insecticidal activity against pupal stage of Spodoptera litura in compound-treated castor leaves assessed as pupal mortality at 5 ug/cm2 relative to control
[31] = test system: Spodoptera litura; test: Insecticidal activity against pupal stage of Spodoptera litura in compound-treated castor leaves assessed as pupal weight at 10 ug/cm2 (reference value: 302.4 +/- 5.9 mg)
[32] = test system: Spodoptera litura; test: Antifeedant activity against third-instar larval stage of Spodoptera litura in compound-treated castor leaves assessed as decrease in diet consumption at 10 ug/cm2 after 24 hr by no-choice leaf disk assay relative to acetone-treated control; set-up: scale not given: the % may be the effect or the level left; outline: as §2
[33] = test system: Spodoptera litura; test: Insecticidal activity against pupal stage of Spodoptera litura in compound-treated castor leaves assessed as pupal duration time at 5 ug/cm2 (reference value: 9.2 +/- 0.74 days)
[34] = test system: Earias vittella; test: Insecticidal activity against pupal stage of Earias vitella assessed as pupal mortality at 5 ug/cm3 administered through artificial diet containing Abelmoschus esculentus seed powder (reference value: 8%)
[35] = test system: Earias vittella; test: Insecticidal activity against adult Earias vitella assessed as adult emergence at 5 ug/cm3 administered through artificial diet containing Abelmoschus esculentus seed powder (reference value: 88%)
[36] = test system: Spodoptera litura; test: Insecticidal activity against third-instar larval stage of Spodoptera litura in compound-treated castor leaves assessed as larval mortality at 10 ug/cm2 relative to control
[37] = test system: Earias vittella; test: Insecticidal activity against third-instar larval stage of Earias vitella assessed as larval mortality at 10 ug/cm3 administered through artificial diet containing Abelmoschus esculentus seed powder (reference value: 4%)
[38] = test system: Earias vittella; test: Insecticidal activity against third-instar larval stage of Earias vitella assessed as total larval duration time at 5 ug/cm3 administered through artificial diet containing Abelmoschus esculentus seed powder (reference value: 8.2 +/- 0.48 days)
[39] = test system: Spodoptera litura; test: Insecticidal activity against female adult Spodoptera litura in compound-treated castor leaves assessed as adult longevity time at 5 ug/cm2 (reference value: 10 +/- 0.63 days)
[40] = test system: Earias vittella; test: Insecticidal activity against female adult Earias vitella assessed as adult longevity time at 10 ug/cm3 administered through artificial diet containing Abelmoschus esculentus seed powder (reference value: 8.6 +/- 0.48 days)

| Compound | mortality at 5 µg/cm2 [1] | Activity [2] | Activity [3] | Time [4] | Activity [5] | mortality [6] | Time [7] | Time [8] | Time [9] | Time [10] | mortality [11] | Activity [12] | Time [13] | Activity [14] | Activity [15] | Activity [16] | mortality at 10 µg/cm2 [17] | Time [18] | Time [19] | Time [20] | also measured |
| --- | --- | --- | --- | --- | --- | --- | --- | --- | --- | --- | --- | --- | --- | --- | --- | --- | --- | --- | --- | --- | --- |
| CC(=O)OC[C@@]12[C@@H](OC(C)=O)C[C@@H](C)[C@](C)([C@@H]3C[C@H]4C=CO[C@H]4O3)[C@H]1C[C@@H](O)[C@H](OC(=O)C(C)(C)OC(C)=O)[C@]21CO1 [CLERODENDRIN C] | 12.5% | 8% | 8% | 8.2 days | 69 mg | 4% | 10.6 days | 9.2 days | 7.6 days | 12.5 days | 22.5% | 4% | 7 days | 69.6% | 289.8 mg | 4% | 22.7% | 8.5 days | 7.2 days | 6.8 days | Activity [21]: 31%; Activity [22]: 66.2 mg; Time [23]: 7.8 days; Activity [24]: 70.5%; Activity [25]: 56%; Time [26]: 12.5 days; Time [27]: 8.2 days; Activity [28]: 76%; Activity [29]: 41.54%; mortality at 5 µg/cm2 [30]: 20.2%; Activity [31]: 282.2 mg; Activity [32]: 65%; Time [33]: 10 days; mortality [34]: 20%; Activity [35]: 76%; mortality at 10 µg/cm2 [36]: 14%; mortality [37]: 8%; Time [38]: 8.4 days; Time [39]: 8.9 days; Time [40]: 7.2 days |
| CC[C@@](C)(OC(C)=O)C(=O)O[C@H]1[C@H](OC(C)=O)C[C@@H]2[C@@](C)([C@@H]3C[C@H]4C=CO[C@H]4O3)[C@H](C)C[C@H](OC(C)=O)[C@@]2(COC(C)=O)[C@@]12CO2 [CLERODENDRIN B ACETATE] | 20% | 4% | 8.8% | 9.7 days | 71.2 mg | 4% | 11 days | 9 days | 7.4 days | 12.6 days | 32% | 4.8% | 6.8 days | 64% | 284.4 mg | 4% | 27% | 8.5 days | 7 days | 6.4 days | Activity [21]: 51%; Activity [22]: 64.2 mg; Time [23]: 8.8 days; Activity [24]: 64%; Activity [25]: 65.8%; Time [26]: 13.1 days; Time [27]: 8 days; Activity [28]: 72%; Activity [29]: 69%; mortality at 5 µg/cm2 [30]: 22.7%; Activity [31]: 273.2 mg; Activity [32]: 75%; Time [33]: 10.2 days; mortality [34]: 24%; Activity [35]: 72.5%; mortality at 10 µg/cm2 [36]: 24%; mortality [37]: 4%; Time [38]: 9.2 days; Time [39]: 8.2 days; Time [40]: 7.2 days |
| CC[C@@](C)(OC(C)=O)C(=O)O[C@H]1[C@H](O)C[C@@H]2[C@@](C)([C@@H]3C[C@H]4C=CO[C@H]4O3)[C@H](C)C[C@H](OC(C)=O)[C@@]2(COC(C)=O)[C@@]12CO2 [CLERODENDRIN B] | 32% | 16% | 16.8% | 11.2 days | 55 mg | 15% | 13 days | 6.8 days | 5.8 days | 14.5 days | 42.5% | 12% | 5.4 days | 46.4% | 240 mg | 8% | 37% | 6.2 days | 10 days | 4.6 days | Activity [21]: 74.85%; Activity [22]: 50.4 mg; Time [23]: 12.2 days; Activity [24]: 44%; Activity [25]: 76.5%; Time [26]: 15.8 days; Time [27]: 5.2 days; Activity [28]: 59.2%; Activity [29]: 82.14%; mortality at 5 µg/cm2 [30]: 29.4%; Activity [31]: 220.2 mg; Activity [32]: 84.9%; Time [33]: 12 days; mortality [34]: 40%; Activity [35]: 52.5%; mortality at 10 µg/cm2 [36]: 44%; mortality [37]: 20%; Time [38]: 10.6 days; Time [39]: 6.4 days; Time [40]: 4.8 days |
